Assay results from ChEMBL document CHEMBL1132296, “Anticonvulsant and sodium channel-blocking properties of novel 10,11-dihydro-5H-dibenz[b,f]azepine-5-carboxamide derivatives” (J Med Chem, 1999).

What was measured:
Rattus norvegicus [1] = organism: Rattus norvegicus; assay: Compound was tested for anticonvulsant activity against MES-induced seizures in rat; parameters: concentration or dose not given beside the values
Rattus norvegicus [2] = assay: Compound was tested intraperitoneally for anticonvulsant activity against MES-induced seizures in rat by MES test; assay type: functional; conditions: ip
How it was run: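 Intraperitoneal dosing to rats, MES given at t_max. Corneal electrodes after oxibuprocaine eye drops; abolition of hindleg tonic extensor component as endpoint. 5–8 rats/group; ED50 from logistic equation fit.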

Rattus norvegicus [3] = assay: Compound was tested for anticonvulsant activity administered by gastric tube in rat by MES test; assay type: functional
How it was run: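 Rats, oral by gastric tube, tested at t_max. Rats were pre-screened in a first MES session through corneal electrodes after oxibuprocaine eye drops, and only typical tonic–clonic convulsers were kept. Next day, compound or vehicle, then MES sessions 2 or 4 h and 6, 8 or 12 h post-dose. Endpoint was abolition of hindleg tonic extension. 5–8 rats/group; ED50 from logistic fit.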

Rattus norvegicus [4] = assay: Compound was tested for anticonvulsant activity administered by gastric tube in rat by rotarod test; assay type: functional
Rattus norvegicus [5] = assay: Compound was tested intraperitoneally for anticonvulsant activity by rotarod test; assay type: functional; conditions: ip
How it was run: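 Rats trained to stay 3 min on a 5-cm rod rotating at 6 rpm. Next day, compound ip in DMSO (2 mL/kg), placed on rod 15 min later at 6 rpm. Deficit = failure to hold equilibrium 1 min in each of three trials. 5–8 rats/group; TD50 from logistic fit.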

[6] = target: T1, Sodium channel alpha subunits; brain (Types I, II, III) (Rattus norvegicus) (UniProt P04775+P04774+P08104); assay: Percent inhibition of 22Na+ uptake by voltage sensitive sodium channel of rat cortical synaptosomes at 100 uM; assay type: functional, subcellular
[7] = target: T1, Sodium channel alpha subunits; brain (Types I, II, III) (Rattus norvegicus); assay: Percent inhibition of 22Na+ uptake by voltage sensitive sodium channel of rat cortical synaptosomes at 30 uM; assay type: functional, subcellular
Rattus norvegicus [8] = assay: t max was for the anticonvulsant effect was tested in rats administered by gastric tube; t max; assay type: functional, organism-based; conditions: Stomach
[9] = target: Sodium channel alpha subunits; brain (Types I, II, III) (Rattus norvegicus, UniProt P04775+P04774+P08104); assay: Displacement of [3H]BTX from voltage-gated sodium channel of rat cortical synaptosomes; assay type: subcellular
Rattus norvegicus [10] = assay: t max for anticonvulsant activity was tested in rats intraperitoneally; assay type: functional, organism-based
[11] = target: T1, Sodium channel alpha subunits; brain (Types I, II, III) (Rattus norvegicus); conditions: 300 uM
Rattus norvegicus [12] = organism: Rattus norvegicus; assay: Protective index value of the compound, given by gastric tube (TD50/ED50); assay type: functional, Stomach
How it was run: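 Ratio TD50/ED50 from oral (gastric tube) rotarod and MES tests in rats at t_max. Both values come from logistic fits, 5–8 rats/group.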

Rattus norvegicus [13] = assay: Protective index value of the compound, given by intraperitoneally (TD50/ED50); assay type: functional
How it was run: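 Ratio TD50/ED50 from intraperitoneal rotarod and MES tests in rats. Both values come from logistic fits, 5–8 rats/group.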

[14] = target: T1, Sodium channel alpha subunits; brain (Types I, II, III) (Rattus norvegicus); assay: Percent inhibition of 22Na+ uptake by voltage sensitive sodium channel of rat cortical synaptosomes at 300 uM; assay type: functional, subcellular

T1 sequence (P04775 whole entry, looked up, other chains not shown): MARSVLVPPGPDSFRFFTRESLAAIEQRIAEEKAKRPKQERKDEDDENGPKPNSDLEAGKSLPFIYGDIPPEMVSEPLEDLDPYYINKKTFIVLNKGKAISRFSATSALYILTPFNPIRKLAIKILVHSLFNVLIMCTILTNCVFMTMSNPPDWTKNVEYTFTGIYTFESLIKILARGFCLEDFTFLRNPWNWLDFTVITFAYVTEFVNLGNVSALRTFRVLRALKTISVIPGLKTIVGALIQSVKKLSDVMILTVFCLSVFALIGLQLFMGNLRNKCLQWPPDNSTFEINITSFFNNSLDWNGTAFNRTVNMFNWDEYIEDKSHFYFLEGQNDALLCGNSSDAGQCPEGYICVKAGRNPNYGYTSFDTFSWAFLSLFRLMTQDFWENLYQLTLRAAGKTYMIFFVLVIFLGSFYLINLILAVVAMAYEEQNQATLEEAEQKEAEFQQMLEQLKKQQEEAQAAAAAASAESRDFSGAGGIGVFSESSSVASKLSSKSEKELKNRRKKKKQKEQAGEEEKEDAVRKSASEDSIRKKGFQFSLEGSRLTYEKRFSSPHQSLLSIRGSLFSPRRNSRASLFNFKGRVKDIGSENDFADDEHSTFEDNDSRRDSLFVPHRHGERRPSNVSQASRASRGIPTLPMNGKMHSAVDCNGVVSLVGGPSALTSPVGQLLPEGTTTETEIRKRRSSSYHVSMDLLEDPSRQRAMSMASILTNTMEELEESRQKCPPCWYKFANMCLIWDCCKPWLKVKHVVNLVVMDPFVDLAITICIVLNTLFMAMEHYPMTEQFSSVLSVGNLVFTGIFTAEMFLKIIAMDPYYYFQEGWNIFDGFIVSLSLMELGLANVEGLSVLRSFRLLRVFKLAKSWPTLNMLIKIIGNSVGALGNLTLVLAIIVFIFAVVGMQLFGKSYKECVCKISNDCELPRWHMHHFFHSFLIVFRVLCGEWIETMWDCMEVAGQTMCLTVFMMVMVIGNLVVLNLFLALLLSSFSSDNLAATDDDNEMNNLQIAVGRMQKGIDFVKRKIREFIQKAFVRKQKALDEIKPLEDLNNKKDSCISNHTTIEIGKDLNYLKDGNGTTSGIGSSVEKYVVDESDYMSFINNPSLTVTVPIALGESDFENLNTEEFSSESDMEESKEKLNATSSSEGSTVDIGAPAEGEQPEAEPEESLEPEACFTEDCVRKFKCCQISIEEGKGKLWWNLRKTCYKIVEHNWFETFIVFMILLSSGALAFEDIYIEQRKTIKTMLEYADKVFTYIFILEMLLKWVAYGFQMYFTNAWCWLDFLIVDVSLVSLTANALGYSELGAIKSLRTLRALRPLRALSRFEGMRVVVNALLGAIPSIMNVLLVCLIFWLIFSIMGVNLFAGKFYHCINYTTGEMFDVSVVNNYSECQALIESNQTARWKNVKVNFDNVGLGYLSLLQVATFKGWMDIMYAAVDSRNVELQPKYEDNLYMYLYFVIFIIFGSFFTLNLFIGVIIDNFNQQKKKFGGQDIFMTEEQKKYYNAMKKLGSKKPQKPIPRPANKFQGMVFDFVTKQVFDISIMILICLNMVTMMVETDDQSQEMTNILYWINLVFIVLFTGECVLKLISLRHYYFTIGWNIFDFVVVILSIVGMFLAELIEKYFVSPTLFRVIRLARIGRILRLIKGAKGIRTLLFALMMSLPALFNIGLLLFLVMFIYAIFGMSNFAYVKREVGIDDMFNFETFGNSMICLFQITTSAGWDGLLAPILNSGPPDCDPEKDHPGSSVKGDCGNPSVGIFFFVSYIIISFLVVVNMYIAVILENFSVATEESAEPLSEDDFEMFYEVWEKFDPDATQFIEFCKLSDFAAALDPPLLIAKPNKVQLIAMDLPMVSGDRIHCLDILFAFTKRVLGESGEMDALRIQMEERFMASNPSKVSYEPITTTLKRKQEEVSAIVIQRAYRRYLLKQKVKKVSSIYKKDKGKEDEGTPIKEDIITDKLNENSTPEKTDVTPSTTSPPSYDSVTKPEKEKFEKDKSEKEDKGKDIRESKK
T1 sequence (P08104 whole entry, looked up, other chains not shown): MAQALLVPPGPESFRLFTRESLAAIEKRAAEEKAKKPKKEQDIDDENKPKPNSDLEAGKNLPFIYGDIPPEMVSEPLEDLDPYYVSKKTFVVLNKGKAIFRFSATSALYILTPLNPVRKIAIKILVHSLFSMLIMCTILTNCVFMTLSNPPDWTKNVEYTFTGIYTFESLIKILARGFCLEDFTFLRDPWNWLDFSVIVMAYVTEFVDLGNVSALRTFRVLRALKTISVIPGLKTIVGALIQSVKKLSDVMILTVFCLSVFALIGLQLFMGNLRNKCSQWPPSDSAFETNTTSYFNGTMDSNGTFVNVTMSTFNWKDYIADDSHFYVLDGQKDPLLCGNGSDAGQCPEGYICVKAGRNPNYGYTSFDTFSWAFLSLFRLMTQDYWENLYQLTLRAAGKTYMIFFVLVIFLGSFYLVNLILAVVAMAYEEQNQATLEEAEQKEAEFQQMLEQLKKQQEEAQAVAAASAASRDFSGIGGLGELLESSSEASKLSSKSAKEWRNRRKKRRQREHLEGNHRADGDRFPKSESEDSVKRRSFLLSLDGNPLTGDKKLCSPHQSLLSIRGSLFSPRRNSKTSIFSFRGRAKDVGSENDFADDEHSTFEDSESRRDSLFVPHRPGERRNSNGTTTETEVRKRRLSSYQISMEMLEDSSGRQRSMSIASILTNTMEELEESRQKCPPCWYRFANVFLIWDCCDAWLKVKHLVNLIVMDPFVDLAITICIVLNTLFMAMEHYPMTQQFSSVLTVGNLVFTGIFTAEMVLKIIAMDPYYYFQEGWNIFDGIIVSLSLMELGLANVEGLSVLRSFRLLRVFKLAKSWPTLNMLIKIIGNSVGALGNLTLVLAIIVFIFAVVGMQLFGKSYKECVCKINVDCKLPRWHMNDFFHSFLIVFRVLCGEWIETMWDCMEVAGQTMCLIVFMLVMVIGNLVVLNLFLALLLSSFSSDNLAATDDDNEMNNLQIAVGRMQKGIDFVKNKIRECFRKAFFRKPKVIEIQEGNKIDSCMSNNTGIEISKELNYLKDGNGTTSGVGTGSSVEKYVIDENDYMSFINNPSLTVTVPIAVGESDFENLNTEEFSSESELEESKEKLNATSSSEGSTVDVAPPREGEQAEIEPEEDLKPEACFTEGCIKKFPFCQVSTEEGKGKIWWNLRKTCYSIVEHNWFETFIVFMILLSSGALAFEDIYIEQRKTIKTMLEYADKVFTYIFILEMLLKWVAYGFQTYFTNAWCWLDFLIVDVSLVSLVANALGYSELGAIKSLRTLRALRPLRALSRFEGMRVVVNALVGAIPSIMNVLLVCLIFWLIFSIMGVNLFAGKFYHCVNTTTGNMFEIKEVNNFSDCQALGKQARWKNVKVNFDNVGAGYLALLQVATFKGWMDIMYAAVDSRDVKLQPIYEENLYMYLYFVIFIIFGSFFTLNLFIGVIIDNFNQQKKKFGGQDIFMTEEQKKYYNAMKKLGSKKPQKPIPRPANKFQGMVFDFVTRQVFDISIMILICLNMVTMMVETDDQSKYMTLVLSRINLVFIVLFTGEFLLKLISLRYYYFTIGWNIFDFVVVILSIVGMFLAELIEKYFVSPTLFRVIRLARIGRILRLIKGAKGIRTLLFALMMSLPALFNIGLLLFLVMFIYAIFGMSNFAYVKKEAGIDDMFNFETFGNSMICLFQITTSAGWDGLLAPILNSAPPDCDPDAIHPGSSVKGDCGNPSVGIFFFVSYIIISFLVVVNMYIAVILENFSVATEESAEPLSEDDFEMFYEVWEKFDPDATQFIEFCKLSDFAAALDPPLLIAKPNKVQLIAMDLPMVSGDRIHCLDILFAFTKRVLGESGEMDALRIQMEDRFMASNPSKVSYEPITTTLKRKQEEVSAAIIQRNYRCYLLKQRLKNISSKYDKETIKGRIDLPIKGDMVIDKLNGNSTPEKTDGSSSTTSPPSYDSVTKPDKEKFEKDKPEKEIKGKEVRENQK

| SMILES | Protection (Rattus norvegicus [1]) | ED50 (Rattus norvegicus [2]) | TD50 (Rattus norvegicus [5]) | Tmax (Rattus norvegicus [10]) | other results |
| --- | --- | --- | --- | --- | --- |
| CCCC(=O)OC1Cc2ccccc2N(C(N)=O)c2ccccc21 (centres undefined) | 34.2% | – | – | – | – |
| CCCC(CC)C(=O)OC1Cc2ccccc2N(C(N)=O)c2ccccc21 (centres undefined) | -12.8% | – | – | – | – |
| CCOC(=O)OC1Cc2ccccc2N(C(N)=O)c2ccccc21 (centres undefined) | 18.3% | – | – | – | – |
| NC(=O)N1c2ccccc2CC(=O)c2ccccc21 [OXCARBAZEPINE] | – | 6.1 mg/kg | 40.1 mg/kg | 5 min | ED50 (Rattus norvegicus [3]): 10 mg/kg; TD50 (Rattus norvegicus [4]): > 1000 mg/kg; inhibition [6]: 50.2%; inhibition [7]: 31.2%; Tmax (Rattus norvegicus [8]): 120 min; IC50 [9]: 161 µM; inhibition [11]: 76.2% |
| NC(=O)N1c2ccccc2CC(OC(=O)Cc2ccc([N+](=O)[O-])cc2)c2ccccc21 (centres undefined) | 13.8% | – | – | – | – |
| CCCCCCCCCCCCCCCCCC(=O)OC1Cc2ccccc2N(C(N)=O)c2ccccc21 (centres undefined) | 0.8% | – | – | – | – |
| NC(=O)N1c2ccccc2CC(OC(=O)c2ccccc2)c2ccccc21 (centres undefined) | 17.2% | – | – | – | – |
| NC(=O)N1c2ccccc2CC(OC(=O)CBr)c2ccccc21 (centres undefined) | 15.1% | – | – | – | – |
| CC(=O)OC1Cc2ccccc2N(C(N)=O)c2ccccc21 (centres undefined) | 54.4% | 13.1 mg/kg | 130 mg/kg | 5 min | ED50 (Rattus norvegicus [3]): 13.5 mg/kg; TD50 (Rattus norvegicus [4]): 428 mg/kg; Protective index (Rattus norvegicus [12]): 31.7; Protective index (Rattus norvegicus [13]): 9.9; inhibition [6]: 61.8%; inhibition [7]: 42.2%; inhibition [14]: 82.1%; Tmax (Rattus norvegicus [8]): 120 min; IC50 [9]: 141 µM |
| CCC(=O)OC1Cc2ccccc2N(C(N)=O)c2ccccc21 (centres undefined) | 40.6% | – | – | – | – |
| NC(=O)N1c2ccccc2CC(OC(=O)c2cccnc2)c2ccccc21 (centres undefined) | 32.8% | – | – | – | – |
| NC(=O)N1c2ccccc2C[C@@H](O)c2ccccc21 | – | 17.9 mg/kg | 97.4 mg/kg | 30 min | – |
| NC(=O)N1c2ccccc2CC(OC(=O)CCl)c2ccccc21 (centres undefined) | 0.5% | – | – | – | – |
| NC(=O)N1c2ccccc2C=Cc2ccccc21 [CARBAMAZEPINE] | – | 3.4 mg/kg | 27.4 mg/kg | 15 min | ED50 (Rattus norvegicus [3]): 5.4 mg/kg; TD50 (Rattus norvegicus [4]): 251 mg/kg; inhibition [6]: 44.3%; inhibition [7]: 22.6%; inhibition [14]: 64.8%; Tmax (Rattus norvegicus [8]): 120 min; IC50 [9]: 210 µM |
| CCCC(CCC)C(=O)OC1Cc2ccccc2N(C(N)=O)c2ccccc21 (centres undefined) | 0.2% | – | – | – | – |
| CC(=O)O[C@H]1Cc2ccccc2N(C(N)=O)c2ccccc21 [ESLICARBAZEPINE ACETATE] | 100% | 6.3 mg/kg | 78.6 mg/kg | 15 min | ED50 (Rattus norvegicus [3]): 4.7 mg/kg; TD50 (Rattus norvegicus [4]): 359 mg/kg; Protective index (Rattus norvegicus [12]): 76.3; Protective index (Rattus norvegicus [13]): 12.5; inhibition [6]: 73.4%; inhibition [7]: 52.6%; inhibition [14]: 95.6%; Tmax (Rattus norvegicus [8]): 120 min; IC50 [9]: 138 µM |
| CC(C)(C)C(=O)OC1Cc2ccccc2N(C(N)=O)c2ccccc21 (centres undefined) | 6.5% | – | – | – | – |
| CC(=O)O[C@@H]1Cc2ccccc2N(C(N)=O)c2ccccc21 | 5.9% | 18 mg/kg | 135 mg/kg | 60 min | ED50 (Rattus norvegicus [3]): 10.9 mg/kg; TD50 (Rattus norvegicus [4]): > 1000 mg/kg; Protective index (Rattus norvegicus [12]): >91.7; Protective index (Rattus norvegicus [13]): 7.5; inhibition [6]: 57.7%; inhibition [7]: 17.9%; inhibition [14]: 73.2%; Tmax (Rattus norvegicus [8]): 480 min; IC50 [9]: 113 µM |
| NC(=O)N1c2ccccc2CC(O)c2ccccc21 (centres undefined) [LICARBAZEPINE] | – | 14.6 mg/kg | 89.3 mg/kg | 15 min | – |
| NC(=O)N1c2ccccc2C[C@H](O)c2ccccc21 [ESLICARBAZEPINE] | – | 17.1 mg/kg | 96.6 mg/kg | 30 min | – |
| NC(=O)N1c2ccccc2CC(OC=O)c2ccccc21 (centres undefined) | 32.1% | – | – | – | – |
| CC(Cl)C(=O)OC1Cc2ccccc2N(C(N)=O)c2ccccc21 (centres undefined) | 3.9% | – | – | – | – |
| COc1ccc(CC(=O)OC2Cc3ccccc3N(C(N)=O)c3ccccc32)cc1 (centres undefined) | 8.1% | – | – | – | – |
| CC(=O)Oc1ccccc1C(=O)OC1Cc2ccccc2N(C(N)=O)c2ccccc21 (centres undefined) | 10.2% | – | – | – | – |
